The source made the active and inactive calls. No cut-off for these calls is given here.
How the values were obtained:
[1] = target: T1, ATP-dependent translocase ABCB1 (Homo sapiens, UniProt P08183); assay: Inhibition of full length human ABCB1 expressed in Flp-In-293 cells at 2.5 uM incubated for 30 mins by calcein-AM uptake assay relative to control; format: cell-based; settings: 0.5 h
[2] = target: T1, ATP-dependent translocase ABCB1; assay: Inhibition of full length human ABCB1 expressed in Flp-In-293 cells at 5 uM incubated for 30 mins by calcein-AM uptake assay relative to control; format: cell-based; settings: 0.5 h
HEK293 [3] = assay: Potentiation of paclitaxel-induced cytotoxicity in Flp-In-293 cells assessed as reduction in paclitaxel IC50 at 8 uM after 72 hrs by SRB assay relative to control; format: functional, Homo sapiens
HEK293 [4] = assay: Potentiation of paclitaxel-induced cytotoxicity in Flp-In-293 cells assessed as reduction in paclitaxel IC50 at 10 uM after 72 hrs by SRB assay relative to control; format: functional, Homo sapiens
HEK293 [5] = assay: Potentiation of vincristine-induced cytotoxicity in Flp-In-293 cells assessed as reduction in vincristine IC50 at 8 uM after 72 hrs by SRB assay relative to control; format: functional, Homo sapiens
HEK293 [6] = assay: Potentiation of vincristine-induced cytotoxicity in Flp-In-293 cells assessed as reduction in vincristine IC50 at 10 uM after 72 hrs by SRB assay relative to control; format: functional, Homo sapiens
HEK293 [7] = assay: Potentiation of doxorubicin-induced cytotoxicity in Flp-In-293 cells assessed as reduction in doxorubicin IC50 at 8 uM after 72 hrs by SRB assay relative to control; format: functional, Homo sapiens
HEK293 [8] = assay: Potentiation of doxorubicin-induced cytotoxicity in Flp-In-293 cells assessed as reduction in doxorubicin IC50 at 10 uM after 72 hrs by SRB assay relative to control; format: functional, Homo sapiens
[9] = target: T1, ATP-dependent translocase ABCB1; assay: Inhibition of full length human ABCB1 expressed in Flp-In-293 cells assessed as potentiation of paclitaxel-induced cytotoxicity at 10 uM after 72 hrs by SRB assay relative to control; format: cell-based
[10] = target: T1, ATP-dependent translocase ABCB1; assay: Inhibition of full length human ABCB1 expressed in Flp-In-293 cells assessed as potentiation of paclitaxel-induced cytotoxicity at 8 uM after 72 hrs by SRB assay relative to control; format: cell-based
[11] = target: T1, ATP-dependent translocase ABCB1; assay: Inhibition of full length human ABCB1 expressed in Flp-In-293 cells assessed as potentiation of vincristine-induced cytotoxicity at 8 uM after 72 hrs by SRB assay relative to control; format: cell-based
[12] = target: T1, ATP-dependent translocase ABCB1; assay: Inhibition of full length human ABCB1 expressed in Flp-In-293 cells assessed as potentiation of vincristine-induced cytotoxicity at 10 uM after 72 hrs by SRB assay relative to control; format: cell-based
[13] = target: T1, ATP-dependent translocase ABCB1; assay: Inhibition of full length human ABCB1 expressed in Flp-In-293 cells assessed as potentiation of doxorubicin-induced cytotoxicity at 8 uM after 72 hrs by SRB assay relative to control; format: cell-based
[14] = target: T1, ATP-dependent translocase ABCB1; assay: Inhibition of full length human ABCB1 expressed in Flp-In-293 cells assessed as potentiation of doxorubicin-induced cytotoxicity at 10 uM after 72 hrs by SRB assay relative to control; format: cell-based
HEK293 [15] = assay: Downregulation of ABCB1 mRNA expression in Flp-In-293 cells transfected with full length human ABCB1 at 5 uM after 72 hrs by RT-PCR analysis; format: functional, cell-based
Outline: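 ABCB1 mRNA measured after treating ABCB1/Flp-In-293 cells with test compounds for 72 hr. Data given as mean ± SE of three experiments, each in triplicate.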

T1 sequence (P08183 whole entry): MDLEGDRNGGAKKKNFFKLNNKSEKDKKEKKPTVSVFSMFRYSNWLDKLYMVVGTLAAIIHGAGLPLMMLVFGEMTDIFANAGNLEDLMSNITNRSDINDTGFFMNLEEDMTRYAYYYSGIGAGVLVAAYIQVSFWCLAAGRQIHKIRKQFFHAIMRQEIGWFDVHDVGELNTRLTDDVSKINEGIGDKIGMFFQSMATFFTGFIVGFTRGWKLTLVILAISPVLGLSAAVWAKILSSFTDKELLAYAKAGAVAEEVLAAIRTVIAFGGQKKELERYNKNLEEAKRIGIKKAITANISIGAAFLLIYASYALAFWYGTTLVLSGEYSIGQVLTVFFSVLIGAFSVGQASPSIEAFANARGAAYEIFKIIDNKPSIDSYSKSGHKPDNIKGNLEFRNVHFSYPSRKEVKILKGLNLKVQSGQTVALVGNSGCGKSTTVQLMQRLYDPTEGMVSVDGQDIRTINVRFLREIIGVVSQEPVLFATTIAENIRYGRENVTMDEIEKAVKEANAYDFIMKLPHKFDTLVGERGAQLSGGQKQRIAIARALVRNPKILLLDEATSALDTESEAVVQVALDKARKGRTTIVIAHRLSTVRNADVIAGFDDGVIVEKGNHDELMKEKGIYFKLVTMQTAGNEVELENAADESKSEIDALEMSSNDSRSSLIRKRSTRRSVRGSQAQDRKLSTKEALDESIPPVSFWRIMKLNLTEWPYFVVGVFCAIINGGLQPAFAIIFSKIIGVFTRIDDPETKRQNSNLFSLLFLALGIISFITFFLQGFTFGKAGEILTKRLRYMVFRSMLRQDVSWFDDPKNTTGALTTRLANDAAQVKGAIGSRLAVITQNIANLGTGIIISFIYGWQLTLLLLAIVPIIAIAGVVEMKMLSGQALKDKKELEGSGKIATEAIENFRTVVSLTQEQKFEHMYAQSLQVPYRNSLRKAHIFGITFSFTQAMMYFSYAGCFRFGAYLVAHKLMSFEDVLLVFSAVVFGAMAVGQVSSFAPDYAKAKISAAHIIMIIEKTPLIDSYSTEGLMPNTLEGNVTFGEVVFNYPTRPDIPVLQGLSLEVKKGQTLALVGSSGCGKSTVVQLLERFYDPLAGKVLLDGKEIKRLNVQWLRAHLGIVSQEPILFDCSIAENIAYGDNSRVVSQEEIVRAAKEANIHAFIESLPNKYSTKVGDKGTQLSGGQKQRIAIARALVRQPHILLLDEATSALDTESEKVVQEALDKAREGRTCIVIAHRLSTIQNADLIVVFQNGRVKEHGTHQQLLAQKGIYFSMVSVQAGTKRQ

Compound	fold change (FC) [1]	fold change (FC) [2]	further results
COc1ccccc1-c1coc2cc3occ(-c4ccccc4OC)c(=O)c3c(O)c2c1=O	0.76	0.82	
COc1ccc(CCN(C)CCCC(C#N)(c2ccc(OC)c(OC)c2)C(C)C)cc1OC (centres undefined) [VERAPAMIL]		2.39	
O=c1c(-c2ccccc2[N+](=O)[O-])coc2cc3occ(-c4ccccc4[N+](=O)[O-])c(=O)c3c(O)c12	0.85	0.83	
COc1cc(-c2coc3cc4occ(-c5cc(OC)c(OC)c(OC)c5)c(=O)c4c(O)c3c2=O)cc(OC)c1OC	0.8	0.72	
O=c1c(-c2ccc(OC(F)(F)F)cc2)coc2c1c(O)cc1occ(-c3ccc(OC(F)(F)F)cc3)c(=O)c12	0.97	1.04	
O=c1c(-c2ccc(C(F)(F)F)cc2)coc2c1c(O)cc1occ(-c3ccc(C(F)(F)F)cc3)c(=O)c12	0.87	0.9	
COc1cccc(-c2coc3cc4occ(-c5cccc(OC)c5)c(=O)c4c(O)c3c2=O)c1	1	0.85	
O=c1c(-c2ccccc2C(F)(F)F)coc2cc3occ(-c4ccccc4C(F)(F)F)c(=O)c3c(O)c12	1.32	1.36	
O=c1c(-c2cccc(C(F)(F)F)c2)coc2c1c(O)cc1occ(-c3cccc(C(F)(F)F)c3)c(=O)c12	1.1	1.15	
COc1cc(-c2coc3c(c(O)cc4occ(-c5cc(OC)c(OC)c(OC)c5)c(=O)c43)c2=O)cc(OC)c1OC	0.76	0.75	
O=c1c(-c2ccccc2)coc2cc3occ(-c4ccccc4)c(=O)c3c(O)c12	1.04	0.9	
COc1ccc(-c2coc3cc4occ(-c5ccc(OC)c(OC)c5)c(=O)c4c(O)c3c2=O)cc1OC	0.81	0.86	
O=c1c(-c2ccc(Cl)cc2)coc2cc3occ(-c4ccc(Cl)cc4)c(=O)c3c(O)c12	1.06	1.08	
COc1ccc(-c2coc3c(c(O)cc4occ(-c5ccc(OC)c(OC)c5)c(=O)c43)c2=O)cc1OC	1.45	1.64	fold change (FC) (HEK293 [3]): 1; fold change (FC) (HEK293 [4]): 1.3; fold change (FC) (HEK293 [5]): 7.8; fold change (FC) (HEK293 [6]): 8.2; fold change (FC) (HEK293 [7]): 1.2; fold change (FC) (HEK293 [8]): 1.3; fold change (FC) [9]: 9.5; fold change (FC) [10]: 8.8; fold change (FC) [11]: 4.1; fold change (FC) [12]: 9.7; fold change (FC) [13]: 1.5; fold change (FC) [14]: 1.5; Activity (HEK293 [15]): Active
O=c1c(-c2ccc(OC(F)(F)F)cc2)coc2cc3occ(-c4ccc(OC(F)(F)F)cc4)c(=O)c3c(O)c12	0.62	0.63	
O=c1c(-c2cccc3ccccc23)coc2c1c(O)cc1occ(-c3cccc4ccccc34)c(=O)c12	0.87	0.85	
O=c1c(-c2cccc3ccccc23)coc2cc3occ(-c4cccc5ccccc45)c(=O)c3c(O)c12	0.72	0.64	
Cc1cccc(-c2coc3cc4occ(-c5cccc(C)c5)c(=O)c4c(O)c3c2=O)c1	0.86	0.93	
O=c1c(-c2cccc(O)c2)coc2cc3occ(-c4cccc(O)c4)c(=O)c3c(O)c12	1.33	1.19	
O=c1c(-c2cccc(F)c2)coc2cc3occ(-c4cccc(F)c4)c(=O)c3c(O)c12	0.6	0.75	
O=c1c(-c2ccc(F)cc2)coc2cc3occ(-c4ccc(F)cc4)c(=O)c3c(O)c12	0.85	1.3	
Cc1ccccc1-c1coc2cc3occ(-c4ccccc4C)c(=O)c3c(O)c2c1=O	0.87	0.81	
Cc1ccc(-c2coc3cc4occ(-c5ccc(C)cc5)c(=O)c4c(O)c3c2=O)cc1	1.62	1.81	
O=c1c(-c2cccc(Cl)c2)coc2cc3occ(-c4cccc(Cl)c4)c(=O)c3c(O)c12	0.5	0.87	
O=c1c(-c2ccccc2F)coc2cc3occ(-c4ccccc4F)c(=O)c3c(O)c12	0.92	0.89	
COc1ccc(-c2coc3cc4occ(-c5ccc(OC)cc5)c(=O)c4c(O)c3c2=O)cc1	0.87	1.3	
O=c1c(-c2c(F)cccc2Cl)coc2cc3occ(-c4c(F)cccc4Cl)c(=O)c3c(O)c12	0.95	1.06	
O=c1c(-c2ccccc2Cl)coc2cc3occ(-c4ccccc4Cl)c(=O)c3c(O)c12	0.71	0.85	
O=c1c(-c2cccc(C(F)(F)F)c2)coc2cc3occ(-c4cccc(C(F)(F)F)c4)c(=O)c3c(O)c12	1.27	1.18	

Now from value to molecule, other results behind:

fold change (FC) [1]	fold change (FC) [2]	Compound	further results
0.72	0.7	O=c1c(-c2ccc3c(c2)OCO3)coc2c1c(O)cc1occ(-c3ccc4c(c3)OCO4)c(=O)c12	
0.98	1.03	O=c1c(-c2ccccc2[N+](=O)[O-])coc2c1c(O)cc1occ(-c3ccccc3[N+](=O)[O-])c(=O)c12	
0.88	0.75	O=c1c(-c2ccc([N+](=O)[O-])cc2)coc2c1c(O)cc1occ(-c3ccc([N+](=O)[O-])cc3)c(=O)c12	
0.8	0.81	O=c1c(-c2ccc(Cl)c(Cl)c2)coc2c1c(O)cc1occ(-c3ccc(Cl)c(Cl)c3)c(=O)c12	
0.76	0.67	O=c1c(-c2ccccc2F)coc2c1c(O)cc1occ(-c3ccccc3F)c(=O)c12	
0.92	0.84	O=c1c(-c2ccc(F)cc2)coc2c1c(O)cc1occ(-c3ccc(F)cc3)c(=O)c12	
0.83	0.82	O=c1c(-c2cccc(Cl)c2)coc2c1c(O)cc1occ(-c3cccc(Cl)c3)c(=O)c12	
1.19	1.28	COc1cccc(-c2coc3c(c(O)cc4occ(-c5cccc(OC)c5)c(=O)c43)c2=O)c1	
0.96	0.82	O=c1c(-c2cccc(F)c2)coc2c1c(O)cc1occ(-c3cccc(F)c3)c(=O)c12	
1.58	2.04	Cc1ccc(-c2coc3c(c(O)cc4occ(-c5ccc(C)cc5)c(=O)c43)c2=O)cc1	
0.76	0.82	O=c1c(-c2ccc(Cl)cc2)coc2c1c(O)cc1occ(-c3ccc(Cl)cc3)c(=O)c12	
0.98	1.09	O=c1c(-c2ccccc2Cl)coc2c1c(O)cc1occ(-c3ccccc3Cl)c(=O)c12	
0.88	0.83	O=c1c(-c2cccs2)coc2c1c(O)cc1occ(-c3cccs3)c(=O)c12	
0.8	0.63	O=c1c(C2CC2)coc2c1c(O)cc1occ(C3CC3)c(=O)c12	
1.01	0.99	O=c1c(-c2cccc(O)c2)coc2c1c(O)cc1occ(-c3cccc(O)c3)c(=O)c12	
0.66	0.64	O=c1c(-c2c(F)cccc2Cl)coc2c1c(O)cc1occ(-c3c(F)cccc3Cl)c(=O)c12	
1.15	1.53	Cc1ccccc1-c1coc2c(c(O)cc3occ(-c4ccccc4C)c(=O)c32)c1=O	
0.86	0.86	O=c1c(C2CC2)coc2cc3occ(C4CC4)c(=O)c3c(O)c12	
1.4	1.56	COc1ccccc1-c1coc2c(c(O)cc3occ(-c4ccccc4OC)c(=O)c32)c1=O	
1.04	1.29	O=c1c(-c2ccccc2)coc2c1c(O)cc1occ(-c3ccccc3)c(=O)c12	
0.61	0.67	O=c1c(-c2cccs2)coc2cc3occ(-c4cccs4)c(=O)c3c(O)c12	
0.76	0.81	O=c1c(-c2ccccc2C(F)(F)F)coc2c1c(O)cc1occ(-c3ccccc3C(F)(F)F)c(=O)c12	

— ChEMBL document CHEMBL3822397, “Synthesis and bioevaluation of novel benzodipyranone derivatives as P-glycoprotein inhibitors for multidrug resistance reversal agents” (Eur J Med Chem, 2016)
